Measured values reported in ChEMBL document CHEMBL1123488, “Agents for the treatment of brain edema. 2. [(2,3,9,9a-Tetrahydro-3-oxo-9a-substituted-1H-fluoren-7-yl)oxy]+ ++alkanoi c acids and some of their analogues” (J Med Chem, 1986).

Experiments:
[1] = species on record: Felis catus; assay: Compound was tested for inhibition of chloride ion uptake in cat cerebrocortical slices at concentration of (10e-11) M; assay type: functional
Method in brief: (§1)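 Slices were incubated 60 min at 22 °C in 27 mM K+ medium with 5 mM HCO3- added for the last 40 min, with the compound present throughout. Slices were then filtered off, reweighed and homogenized (10% w/v) in 1 N perchloric acid. The supernatant was assayed for electrolytes, expressed as µmol/g initial wet weight. Two-tailed t-test versus 27 K + HCO3-.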

[2] = species on record: Felis catus; assay: Compound was tested for inhibition of HCO3- dependent swelling of cat cerebrocortical slices at concentration of (10e-11) M; assay type: functional
Method in brief: (§2)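 Cerebrocortical slices were weighed and incubated in Warburg flasks at 22 °C in medium of KCl 27, NaCl 100, glucose 10 and KH2PO4 1.2 mmol/L (27 mM K+ HEPES). HCO3- (5 mM) was added from the side arm for the final 40 min, and the compound was present throughout the 60 min. Swelling = (final − initial wet weight)/initial wet weight × 100. Two-tailed t-test versus 27 K + HCO3-.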

[3] = species on record: Cavia porcellus; assay: Compound was tested for inhibition of potassium ion uptake in guinea pig cerebrocortical slices at concentration of (10e-10) M; assay type: functional; method in brief: as §1
[4] = species on record: Felis catus; assay: Compound was tested for inhibition of sodium ion uptake in cat cerebrocortical slices at concentration of (10e-9 )M; assay type: functional
[5] = species on record: Cavia porcellus; assay: Compound was tested for inhibition of HCO3- dependent swelling of guinea pig cerebrocortical slices at concentration of (10e-12) M; assay type: functional; method in brief: as §2
[6] = species on record: Felis catus; assay: Compound was tested for inhibition of HCO3- dependent swelling of cat cerebrocortical slices at concentration of (10e-12) M; assay type: functional; method in brief: as §2
[7] = species on record: Rattus norvegicus; assay: Compound was tested for inhibition of sodium ion uptake in rat cerebrocortical slices at concentration of (10e-6) M; assay type: functional
[8] = species on record: Felis catus; assay: Compound was tested for inhibition of sodium ion uptake in cat cerebrocortical slices at concentration of (10e-13) M; assay type: functional
[9] = species on record: Rattus norvegicus; assay: Compound was tested for inhibition of sodium ion uptake in rat cerebrocortical slices at concentration of (10e-4) M; assay type: functional
[10] = species on record: Felis catus; assay: Compound was tested for inhibition of K+ ion uptake in cat cerebrocortical slices at concentration of (10e-9) M; assay type: functional; method in brief: as §1
[11] = species on record: Rattus norvegicus; assay: Compound was tested for inhibition of chloride ion uptake in rat cerebrocortical slices at concentration of (10e-3) M; assay type: functional; method in brief: as §1
[12] = species on record: Cavia porcellus; assay: Compound was tested for inhibition of potassium ion uptake in guinea pig cerebrocortical slices at concentration of (10e-6) M; assay type: functional; method in brief: as §1
[13] = species on record: Felis catus; assay: Compound was tested for inhibition of HCO3- dependent swelling of cat cerebrocortical slices at concentration of (10e-8) M; assay type: functional; method in brief: as §2
[14] = species on record: Felis catus; assay: In vitro concentration required for 50% inhibition of swelling of cat cerebrocortical slices; assay type: functional; conditions: read-out: I50
Method in brief: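 Cat cortical slices were weighed and incubated 60 min at 22 °C in 27 mM K+ medium, with HCO3- added for the last 40 min and inhibitor present throughout. Swelling = (final − initial wet weight)/initial wet weight × 100. The HCO3−-dependent increment was taken as the target. I50 is the molarity giving 50% inhibition, read from the concentration–response curve.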

[15] = species on record: Rattus norvegicus; assay: Compound was tested for inhibition of HCO3- dependent swelling of rat cerebrocortical slices at concentration of (10e-3) M; assay type: functional; method in brief: as §2
[16] = tested on: Felis catus; assay: In vivo activity in the acceleration-deceleration head injury assay at dose of 5 mg/kg; 1/19
[17] = species on record: Cavia porcellus; assay: Compound was tested for inhibition of sodium ion uptake in guinea pig cerebrocortical slices at concentration of (10e-11) M; assay type: functional
[18] = tested on: Felis catus; assay: In vivo activity in the acceleration-deceleration head injury assay at dose of 1 mg/kg; 12/25
[19] = species on record: Cavia porcellus; assay: Compound was tested for inhibition of chloride ion uptake in guinea pig cerebrocortical slices at concentration of (10e-6) M; assay type: functional; method in brief: as §1
[20] = species on record: Rattus norvegicus; assay: Compound was tested for inhibition of potassium ion uptake in rat cerebrocortical slices at concentration of (10e-6) M; assay type: functional
[21] = species on record: Felis catus; assay: Compound was tested for inhibition of HCO3- dependent swelling of cat cerebrocortical slices at concentration of (10e-10) M; assay type: functional; method in brief: as §2
[22] = species on record: Rattus norvegicus; assay: Compound was tested for inhibition of HCO3- dependent swelling of rat cerebrocortical slices at concentration of (10e-4) M; assay type: functional; method in brief: as §2
[23] = species on record: Felis catus; assay: Compound was tested for inhibition of sodium ion uptake in cat cerebrocortical slices at concentration of (10e-8) M; assay type: functional
[24] = tested on: Felis catus; assay: In vivo activity in the acceleration-deceleration head injury assay at dose of 2.5 mg/kg; 5/21
[25] = tested on: Felis catus; assay: In vivo activity in the acceleration-deceleration head injury assay at dose of 10 mg/kg; 6/16
[26] = species on record: Felis catus; assay: Compound was tested for inhibition of K+ ion uptake in cat cerebrocortical slices at concentration of (10e-7) M; assay type: functional; method in brief: as §1
[27] = species on record: Felis catus; assay: Compound was tested for inhibition of K+ ion uptake in cat cerebrocortical slices at concentration of (10e-11) M; assay type: functional; method in brief: as §1
[28] = species on record: Cavia porcellus; assay: Compound was tested for inhibition of HCO3- dependent swelling of guinea pig cerebrocortical slices at concentration of (10e-10) M; assay type: functional; method in brief: as §2
[29] = tested on: Felis catus; assay: In vivo activity in the acceleration-deceleration head injury assay at dose of 2.5 mg/kg; 8-19
[30] = species on record: Rattus norvegicus; assay: Compound was tested for inhibition of HCO3- dependent swelling of rat cerebrocortical slices at concentration of (10e-6) M; assay type: functional; method in brief: as §2
[31] = species on record: Cavia porcellus; assay: Compound was tested for inhibition of HCO3- dependent swelling of guinea pig cerebrocortical slices at concentration of (10e-7) M; assay type: functional; method in brief: as §2
[32] = tested on: Felis catus; assay: In vivo activity in the acceleration-deceleration head injury assay at dose of 10 mg/kg; 15/19
[33] = species on record: Felis catus; assay: Compound was tested for inhibition of chloride ion uptake in cat cerebrocortical slices at concentration of (10e-10) M; assay type: functional; method in brief: as §1
[34] = species on record: Felis catus; assay: Compound was tested for inhibition of chloride ion uptake in cat cerebrocortical slices at concentration of (10e-9) M; assay type: functional; method in brief: as §1
[35] = species on record: Cavia porcellus; assay: Compound was tested for inhibition of HCO3- dependent swelling of guinea pig cerebrocortical slices at concentration of (10e-6) M; assay type: functional; method in brief: as §2
[36] = species on record: Rattus norvegicus; assay: Compound was tested for inhibition of potassium ion uptake in rat cerebrocortical slices at concentration of (10e-4) M; assay type: functional
[37] = species on record: Cavia porcellus; assay: Compound was tested for inhibition of HCO3- dependent swelling of guinea pig cerebrocortical slices at concentration of (10e-8) M; assay type: functional; method in brief: as §2
[38] = species on record: Felis catus; assay: Compound was tested for inhibition of K+ ion uptake in cat cerebrocortical slices at concentration of (10e-13) M; assay type: functional; method in brief: as §1

CCCC12CCC(=O)C=C1c1c(cc(OCC(=O)O)c(Cl)c1Cl)C2 (single isomer, unassigned; (+))
Activity [1]: 87.9
Swelling [2]: 19.1%
Activity [3]: 101.3
Activity [4]: 85.6
Swelling [5]: 30.9%
Swelling [6]: 21.3%
Activity [7]: 127
Activity [8]: 107.3
Activity [9]: 112.1
Activity [10]: 86
Activity [11]: 106.3
Activity [12]: 95
Swelling [13]: 18.6%
IC50 [14]: 20 pM
Swelling [15]: 19.1%
Deaths [16]: 1
Activity [17]: 103.4
Deaths [18]: 12
Activity [19]: 103.8
Activity [20]: 71.9
Swelling [21]: 19.5%
Swelling [22]: 22.8%
Activity [23]: 87.2
Deaths [24]: 5
Deaths [25]: 6
Activity [26]: 83.9
Activity [27]: 88.8
Swelling [28]: 26.8%
Deaths [29]: 8
Swelling [30]: 22.7%
Swelling [31]: 26.4%
Deaths [32]: 15
Activity [33]: 91.9
Activity [34]: 89.3
Swelling [35]: 26.8%
Activity [36]: 73.7
Swelling [37]: 24.4%
Activity [38]: 87.6
